# From ChEMBL document CHEMBL3608246, “Novel benzidine and diaminofluorene prolinamide derivatives as potent hepatitis C virus NS5A inhibitors” (Eur J Med Chem, 2015)
# pEC50: −log10 of the molar value.
# What was measured:
# Hepatitis C virus [1] = experiment: Antiviral activity against HCV genotype 2a JFH5a infected in human Huh7.5.1 cells transfected with JFH5a-Rluc-ad34 assessed as reduction in virus proliferation by luciferase reporter gene assay; format: functional, cell-based, Hepacivirus hominis, Huh-7
# [2] = Cytotoxicity against human Huh7.5.1 cells; format: cell-based, Huh-7
# Hepatitis C virus [3] = experiment: Antiviral activity against HCV genotype 1b NK/R2AN infected in human Huh7.5.1 cells assessed as reduction in virus replication by luciferase reporter gene assay; format: functional, organism-based, Hepacivirus hominis, subtype 1b NK/R2AN, Huh-7
# Cytochrome P450 2D6 = Cytochrome P450 2D6 (Homo sapiens, UniProt P10635); experiment: Inhibition of human CYP2D6 by luminometry; format: ADME
# Sequence of Cytochrome P450 2D6 (P10635 whole entry): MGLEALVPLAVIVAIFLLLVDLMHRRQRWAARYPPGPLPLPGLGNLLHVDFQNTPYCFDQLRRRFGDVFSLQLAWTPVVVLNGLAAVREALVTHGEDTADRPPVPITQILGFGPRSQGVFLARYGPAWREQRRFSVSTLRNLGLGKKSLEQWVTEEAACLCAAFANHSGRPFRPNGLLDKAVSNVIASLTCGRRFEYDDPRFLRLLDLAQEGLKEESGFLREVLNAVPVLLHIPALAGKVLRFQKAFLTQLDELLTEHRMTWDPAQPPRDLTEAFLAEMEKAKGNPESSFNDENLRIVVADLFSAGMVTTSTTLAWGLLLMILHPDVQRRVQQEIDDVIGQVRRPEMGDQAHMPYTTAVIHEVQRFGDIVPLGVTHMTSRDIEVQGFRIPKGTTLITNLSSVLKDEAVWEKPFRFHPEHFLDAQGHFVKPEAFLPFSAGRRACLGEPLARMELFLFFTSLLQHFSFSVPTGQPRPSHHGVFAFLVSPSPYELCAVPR
# Procedure, shortened: (§1)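 Human CYP1A2, 2C9, 2C19, 2D6 and 3A4 inhibition by P450-Glo luminescent assay per kit protocol; compounds at 100, 50, 10, 5, 1, 0.1 and 0.01 µM; luminometer read-out.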
# Cytochrome P450 2C9 = Cytochrome P450 2C9 (Homo sapiens, UniProt P11712); experiment: Inhibition of human CYP2C9 by luminometry; format: ADME; procedure, shortened: as §1
# Sequence of Cytochrome P450 2C9 (P11712 whole entry): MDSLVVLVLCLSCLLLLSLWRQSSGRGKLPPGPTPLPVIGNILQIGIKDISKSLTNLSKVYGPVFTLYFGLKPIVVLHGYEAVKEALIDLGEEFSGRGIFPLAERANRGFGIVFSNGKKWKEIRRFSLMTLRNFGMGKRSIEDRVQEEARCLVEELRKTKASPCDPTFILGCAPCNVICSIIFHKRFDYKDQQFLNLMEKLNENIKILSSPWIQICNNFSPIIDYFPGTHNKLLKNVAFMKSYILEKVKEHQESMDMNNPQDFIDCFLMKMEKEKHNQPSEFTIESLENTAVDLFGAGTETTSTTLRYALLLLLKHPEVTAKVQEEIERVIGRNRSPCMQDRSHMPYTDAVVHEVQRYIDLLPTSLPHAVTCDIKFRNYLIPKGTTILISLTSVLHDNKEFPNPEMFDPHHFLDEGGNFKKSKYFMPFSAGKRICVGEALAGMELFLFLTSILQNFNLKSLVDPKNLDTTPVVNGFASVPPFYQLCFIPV
# [4] = Stability in rat plasma assessed as compound remaining t 100 uM after 0.5 hrs by LC-MS/MS method; format: ADME, cell-free; conditions: read-out: Stability
# Procedure, shortened: (§2)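 Rat plasma pre-warmed 5 min at 37 °C, mixed with test compound from 100 µM stock (3 into 297 parts), incubated at 37 °C; sampled at 0, 15, 30, 60, 120 min, acetonitrile-precipitated, centrifuged 10 min, supernatant analysed by LC-MS/MS.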
# [5] = Stability in human liver microsomes assessed as compound remaining at 1 uM after 0.5 hrs by LC-MS/MS method; format: ADME; conditions: read-out: Stability
# Procedure, shortened: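 Pooled human liver microsomal fraction with β-NADPH, compound at 1 µM, incubated over 30 min; remaining compound in supernatant quantified by LC-MS/MS.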
# Cytochrome P450 3A4 = Cytochrome P450 3A4 (Homo sapiens, UniProt P08684); experiment: Inhibition of human CYP3A4 by luminometry; format: ADME; procedure, shortened: as §1
# Sequence of Cytochrome P450 3A4 (P08684 whole entry): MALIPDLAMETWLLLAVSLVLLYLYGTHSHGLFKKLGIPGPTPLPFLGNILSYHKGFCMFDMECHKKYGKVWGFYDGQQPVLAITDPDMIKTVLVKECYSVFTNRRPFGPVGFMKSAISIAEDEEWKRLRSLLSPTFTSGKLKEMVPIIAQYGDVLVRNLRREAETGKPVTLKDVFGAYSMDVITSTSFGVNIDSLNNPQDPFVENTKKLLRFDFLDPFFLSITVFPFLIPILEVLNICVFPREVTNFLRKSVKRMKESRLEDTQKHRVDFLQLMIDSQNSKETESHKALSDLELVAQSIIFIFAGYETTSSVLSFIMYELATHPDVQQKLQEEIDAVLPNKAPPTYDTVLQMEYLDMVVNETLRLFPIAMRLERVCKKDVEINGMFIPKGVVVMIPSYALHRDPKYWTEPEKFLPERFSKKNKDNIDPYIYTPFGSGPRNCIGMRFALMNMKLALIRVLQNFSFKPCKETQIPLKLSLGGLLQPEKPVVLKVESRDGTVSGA
# Cytochrome P450 1A2 = biological target: T1, Cytochrome P450 1A2 (Homo sapiens, UniProt P05177); experiment: Inhibition of human CYP1A2 by luminometry; format: ADME; procedure, shortened: as §1
# T1 sequence (P05177 whole entry): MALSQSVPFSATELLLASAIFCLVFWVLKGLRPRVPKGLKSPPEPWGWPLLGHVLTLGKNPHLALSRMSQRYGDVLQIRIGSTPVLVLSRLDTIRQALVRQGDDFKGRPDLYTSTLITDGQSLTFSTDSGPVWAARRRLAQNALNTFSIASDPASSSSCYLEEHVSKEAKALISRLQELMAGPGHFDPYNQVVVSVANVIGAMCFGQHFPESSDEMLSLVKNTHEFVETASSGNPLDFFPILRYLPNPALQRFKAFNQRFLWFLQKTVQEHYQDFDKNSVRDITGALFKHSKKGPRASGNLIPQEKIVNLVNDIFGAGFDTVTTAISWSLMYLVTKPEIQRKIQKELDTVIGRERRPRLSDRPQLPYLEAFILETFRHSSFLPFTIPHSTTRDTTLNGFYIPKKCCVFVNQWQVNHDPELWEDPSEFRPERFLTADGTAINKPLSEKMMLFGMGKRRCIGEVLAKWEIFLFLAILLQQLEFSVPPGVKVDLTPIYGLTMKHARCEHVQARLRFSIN
# [6] = Half life in Sprague-Dawley rat at 5 mg/kg, iv by LC/MS/MS method; format: ADME, organism-based; conditions: in vivo
# Procedure, shortened: (§3)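 Sprague-Dawley rats, 2 male and 1 female per compound per route, parallel design. Vehicle 5% DMSO, 10% solutol, 85% HPBCD; IV 5 mg/kg bolus via tail vein, oral 10 mg/kg. Blood into K2-EDTA tubes at several time points, centrifuged, plasma analysed by LC/MS/MS; non-compartmental analysis.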
# Cytochrome P450 2C19 = Cytochrome P450 2C19 (Homo sapiens, UniProt P33261); experiment: Inhibition of human CYP2C19 by luminometry; format: ADME; procedure, shortened: as §1
# Sequence of Cytochrome P450 2C19 (P33261 whole entry): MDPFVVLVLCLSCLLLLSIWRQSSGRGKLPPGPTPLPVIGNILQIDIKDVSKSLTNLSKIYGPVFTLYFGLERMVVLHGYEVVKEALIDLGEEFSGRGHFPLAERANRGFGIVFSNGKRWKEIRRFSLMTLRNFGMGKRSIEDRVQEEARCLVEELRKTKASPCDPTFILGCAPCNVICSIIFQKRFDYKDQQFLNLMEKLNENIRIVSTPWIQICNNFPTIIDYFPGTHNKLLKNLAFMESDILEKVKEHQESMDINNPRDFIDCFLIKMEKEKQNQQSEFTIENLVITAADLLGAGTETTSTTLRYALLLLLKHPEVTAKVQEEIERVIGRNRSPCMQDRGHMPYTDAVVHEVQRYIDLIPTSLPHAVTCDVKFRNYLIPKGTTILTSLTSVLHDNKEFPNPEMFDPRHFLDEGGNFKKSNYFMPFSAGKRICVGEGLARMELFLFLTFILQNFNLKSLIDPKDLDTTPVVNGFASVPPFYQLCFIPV
# [7] = Stability in rat plasma assessed as compound remaining at 100 uM after 2 hrs by LC-MS/MS method; format: ADME, cell-free; conditions: read-out: Stability; procedure, shortened: as §2
# [8] = Half life in Sprague-Dawley rat at 10 mg/kg, po by LC/MS/MS method; format: ADME, organism-based; conditions: in vivo; procedure, shortened: as §3
# hERG (KCNH2) = hERG (KCNH2) (Homo sapiens, UniProt Q12809); experiment: Inhibition of human ERG at 10 uM by fluorescence polarization assay based ligand binding assay
# Sequence of hERG (KCNH2) (Q12809 whole entry): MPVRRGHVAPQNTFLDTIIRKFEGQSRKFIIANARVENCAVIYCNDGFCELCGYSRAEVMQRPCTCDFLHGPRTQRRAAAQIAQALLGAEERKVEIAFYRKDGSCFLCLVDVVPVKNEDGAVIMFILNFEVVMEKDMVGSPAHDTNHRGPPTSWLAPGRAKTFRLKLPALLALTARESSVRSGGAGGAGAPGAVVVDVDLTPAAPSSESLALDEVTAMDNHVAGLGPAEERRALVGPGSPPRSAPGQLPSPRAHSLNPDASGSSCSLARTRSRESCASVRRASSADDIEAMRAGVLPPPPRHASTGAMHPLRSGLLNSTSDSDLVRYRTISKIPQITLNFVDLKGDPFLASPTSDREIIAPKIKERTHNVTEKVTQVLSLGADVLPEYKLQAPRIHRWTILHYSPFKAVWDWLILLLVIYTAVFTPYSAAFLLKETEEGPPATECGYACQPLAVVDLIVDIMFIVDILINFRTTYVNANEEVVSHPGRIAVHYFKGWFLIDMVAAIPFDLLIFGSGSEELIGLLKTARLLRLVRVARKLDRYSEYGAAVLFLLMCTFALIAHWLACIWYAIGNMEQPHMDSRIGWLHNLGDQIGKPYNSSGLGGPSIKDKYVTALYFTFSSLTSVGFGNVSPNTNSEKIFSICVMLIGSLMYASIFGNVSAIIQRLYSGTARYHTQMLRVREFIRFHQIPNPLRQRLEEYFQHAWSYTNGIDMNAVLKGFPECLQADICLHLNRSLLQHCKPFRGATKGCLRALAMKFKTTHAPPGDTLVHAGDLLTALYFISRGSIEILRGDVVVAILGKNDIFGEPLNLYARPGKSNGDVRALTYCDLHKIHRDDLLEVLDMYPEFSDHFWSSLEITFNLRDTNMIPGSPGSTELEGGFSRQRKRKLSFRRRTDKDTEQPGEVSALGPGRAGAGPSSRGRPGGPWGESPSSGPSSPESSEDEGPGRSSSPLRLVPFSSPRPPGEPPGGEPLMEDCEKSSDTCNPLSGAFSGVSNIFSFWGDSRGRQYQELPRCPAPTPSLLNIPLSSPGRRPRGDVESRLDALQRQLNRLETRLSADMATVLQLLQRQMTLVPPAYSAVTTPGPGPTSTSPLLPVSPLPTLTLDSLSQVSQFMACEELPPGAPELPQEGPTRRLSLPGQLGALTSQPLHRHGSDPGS
# [9] = Oral bioavailability in Sprague-Dawley rat at 10 mg/kg by LC/MS/MS method; format: ADME, organism-based; conditions: in vivo; procedure, shortened: as §3
# [10] = Stability in rat plasma assessed as compound remaining at 100 uM after 1 hr by LC-MS/MS method; format: ADME, cell-free; conditions: read-out: Stability; procedure, shortened: as §2
# [11] = Hepatitis C virus, genotype 2a JFH5a, Huh-7
# [12] = Hepatitis C virus, subtype 1b NK/R2AN, Huh-7
smiles,measurement,setting,value
COC(=O)N[C@@H](C(=O)N1CCC[C@H]1C(=O)Nc1ccc(-c2ccc(NC(=O)[C@@H]3CCCN3C(=O)[C@H](NC(=O)OC)c3ccccc3)c(C)c2)cc1C)c1ccccc1,pEC50,Hepatitis C virus [1]; [11],6.71
same,CC50,[2],> 25000 nM
same,pEC50,Hepatitis C virus [3]; [12],8.13
COC(=O)N[C@@H](C(=O)N1CCC[C@H]1C(=O)Nc1ccc(-c2ccc(NC(=O)[C@@H]3CCCN3C(=O)[C@H](NC(=O)OC)c3ccccc3)cc2Br)c(Br)c1)c1ccccc1,pEC50,Hepatitis C virus [1]; [11],11.00
same,CC50,[2],> 25000 nM
same,pEC50,Hepatitis C virus [3]; [12],11.15
COC(=O)N[C@@H](C(=O)N1CCC[C@H]1C(=O)Nc1ccc(-c2ccc(NC(=O)[C@@H]3CCCN3C(=O)[C@H](NC(=O)OC)c3ccccc3)cc2F)c(F)c1)c1ccccc1,pEC50,Hepatitis C virus [1]; [11],9.80
same,pEC50,Cytochrome P450 2D6,5.31
same,pEC50,Cytochrome P450 2C9,7.06
same,"remaining at 0.5 h, 100 µM",[4],65%
same,"remaining at 0.5 h, 1 µM",[5],97%
same,pEC50,Cytochrome P450 3A4,5.61
same,CC50,[2],> 25000 nM
same,pEC50,Cytochrome P450 1A2,< 4.00
same,pEC50,Hepatitis C virus [3]; [12],11.30
same,half-life,[6],0.88 h
same,pEC50,Cytochrome P450 2C19,6.14
same,"remaining at 2 h, 100 µM",[7],63%
same,half-life,[8],2.34 h
same,inhibition at 10 µM,hERG (KCNH2),< 1%
same,bioavailability,[9],3.12%
same,"remaining at 1 h, 100 µM",[10],61%
COC(=O)N[C@@H](C(=O)N1CCC[C@H]1C(=O)Nc1ccc(-c2ccc(NC(=O)[C@@H]3CCCN3C(=O)[C@H](NC(=O)OC)c3ccccc3)cc2C(F)(F)F)c(C(F)(F)F)c1)c1ccccc1 (stereo in doubt; form 3),pEC50,Hepatitis C virus [1]; huh-7,7.61
same,pEC50,Hepatitis C virus [3]; huh-7,8.62
COC(=O)N[C@@H](C(=O)N1CCCC[C@@H]1C(=O)Nc1ccc(-c2ccc(NC(=O)[C@H]3CCCCN3C(=O)[C@H](NC(=O)OC)c3ccccc3)cc2)cc1)c1ccccc1,pEC50,Hepatitis C virus [1]; [11],6.38
same,CC50,[2],> 25000 nM
same,pEC50,Hepatitis C virus [3]; [12],6.43
COC(=O)N[C@@H](C(=O)N1CCC[C@@]1(C)C(=O)Nc1ccc(-c2ccc(NC(=O)[C@]3(C)CCCN3C(=O)[C@H](NC(=O)OC)c3ccccc3)cc2)cc1)c1ccccc1,pEC50,Hepatitis C virus [1]; [11],8.48
same,CC50,[2],> 25000 nM
same,pEC50,Hepatitis C virus [3]; [12],8.66
COC(=O)N[C@@H](C(=O)N1CCC[C@H]1C(=O)Nc1ccc2c(c1)Cc1cc(NC(=O)[C@@H]3CCCN3C(=O)[C@H](NC(=O)OC)c3ccccc3)ccc1-2)c1ccccc1,pEC50,Hepatitis C virus [1]; [11],8.25
same,CC50,[2],> 25000 nM
same,pEC50,Hepatitis C virus [3]; [12],11.05
COC(=O)N[C@@H](C(=O)N1CCC[C@H]1C(=O)Nc1ccc(-c2ccc(NC(=O)[C@@H]3CCCN3C(=O)[C@H](NC(=O)OC)c3ccccc3)cc2Cl)c(Cl)c1)c1ccccc1,pEC50,Hepatitis C virus [1]; [11],11.00
same,pEC50,Cytochrome P450 2D6,4.39
same,pEC50,Cytochrome P450 2C9,6.94
same,"remaining at 0.5 h, 100 µM",[4],72%
same,"remaining at 0.5 h, 1 µM",[5],96%
same,pEC50,Cytochrome P450 3A4,5.40
same,CC50,[2],> 25000 nM
same,pEC50,Cytochrome P450 1A2,4.62
same,pEC50,Hepatitis C virus [3]; [12],11.15
same,half-life,[6],1.55 h
same,pEC50,Cytochrome P450 2C19,5.98
same,"remaining at 2 h, 100 µM",[7],70%
same,half-life,[8],6.37 h
same,inhibition at 10 µM,hERG (KCNH2),5.8%
same,bioavailability,[9],4.99%
same,"remaining at 1 h, 100 µM",[10],75%
COC(=O)N[C@@H](C(=O)N1CCC[C@H]1C(=O)Nc1ccc(-c2ccc(NC(=O)[C@@H]3CCCN3C(=O)[C@H](NC(=O)OC)c3ccccc3)cc2)cc1)c1ccccc1,CC50,[2],> 25000 nM
COC(=O)N[C@@H](C(=O)N1CCC[C@H]1C(=O)Nc1ccc(-c2ccc(NC(=O)[C@@H]3CCCN3C(=O)[C@H](NC(=O)OC)c3ccccc3)cc2C(F)(F)F)c(C(F)(F)F)c1)c1ccccc1 (stereo in doubt; form 2),pEC50,Hepatitis C virus [1]; huh-7,6.48
same,CC50,[2],> 25000 nM
same,pEC50,Hepatitis C virus [3]; huh-7,7.55
COC(=O)N[C@@H](C(=O)N1CCC[C@H]1C(=O)Nc1ccc2c(c1)C(C)(C)c1cc(NC(=O)[C@@H]3CCCN3C(=O)[C@H](NC(=O)OC)c3ccccc3)ccc1-2)c1ccccc1,pEC50,Hepatitis C virus [1]; [11],10.70
same,pEC50,Cytochrome P450 2D6,< 4.00
same,pEC50,Cytochrome P450 2C9,6.57
same,"remaining at 0.5 h, 1 µM",[5],95%
same,pEC50,Cytochrome P450 3A4,5.99
same,CC50,[2],> 25000 nM
same,pEC50,Cytochrome P450 1A2,< 4.00
same,pEC50,Hepatitis C virus [3]; [12],11.40
same,half-life,[6],1.62 h
same,pEC50,Cytochrome P450 2C19,5.53
same,half-life,[8],4.45 h
same,inhibition at 10 µM,hERG (KCNH2),25.7%
same,bioavailability,[9],13.8%
COC(=O)N[C@@H](C(=O)N1CCCC[C@H]1C(=O)Nc1ccc(-c2ccc(NC(=O)[C@@H]3CCCCN3C(=O)[C@H](NC(=O)OC)c3ccccc3)cc2)cc1)c1ccccc1,pEC50,Hepatitis C virus [1]; [11],6.74
same,CC50,[2],> 25000 nM
same,pEC50,Hepatitis C virus [3]; [12],8.68
COC(=O)N[C@@H](C(=O)N1CCC[C@H]1C(=O)Nc1ccc(-c2ccc(NC(=O)[C@@H]3CCCN3C(=O)[C@H](NC(=O)OC)c3ccccc3)cc2C)c(C)c1)c1ccccc1,pEC50,Hepatitis C virus [1]; [11],9.49
same,CC50,[2],> 25000 nM
same,pEC50,Hepatitis C virus [3]; [12],10.46
COC(=O)N[C@@H](C(=O)N1CCC[C@H]1C(=O)Nc1ccc(-c2ccc(NC(=O)[C@@H]3CCCN3C(=O)[C@H](NC(=O)OC)c3ccccc3)cc2C(F)(F)F)c(C(F)(F)F)c1)c1ccccc1 (stereo in doubt; form 1),pEC50,Hepatitis C virus [1]; huh-7,10.60
same,pEC50,Cytochrome P450 2D6,< 4.00
same,pEC50,Cytochrome P450 2C9,6.18
same,"remaining at 0.5 h, 100 µM",[4],93%
same,"remaining at 0.5 h, 1 µM",[5],79%
same,pEC50,Cytochrome P450 3A4,5.33
same,pEC50,Cytochrome P450 1A2,4.10
same,pEC50,Hepatitis C virus [3]; huh-7,11.60
same,half-life,[6],2.9 h
same,pEC50,Cytochrome P450 2C19,5.33
same,"remaining at 2 h, 100 µM",[7],99%
same,half-life,[8],3.8 h
same,inhibition at 10 µM,hERG (KCNH2),7.98%
same,bioavailability,[9],11.7%
same,"remaining at 1 h, 100 µM",[10],99%
COC(=O)N[C@@H](C(=O)N1CC(=O)C[C@H]1C(=O)Nc1ccc(-c2ccc(NC(=O)[C@@H]3CC(=O)CN3C(=O)[C@H](NC(=O)OC)c3ccccc3)cc2)cc1)c1ccccc1,pEC50,Hepatitis C virus [1]; [11],9.59
same,CC50,[2],> 25000 nM
same,pEC50,Hepatitis C virus [3]; [12],10.36
COC(=O)N[C@@H](C(=O)N1CCC[C@H]1C(=O)Nc1ccc2c(c1)C(=O)c1cc(NC(=O)[C@@H]3CCCN3C(=O)[C@H](NC(=O)OC)c3ccccc3)ccc1-2)c1ccccc1,pEC50,Hepatitis C virus [1]; [11],8.37
same,CC50,[2],> 25000 nM
same,pEC50,Hepatitis C virus [3]; [12],11.40
COC(=O)N[C@@H](C(=O)N1CCC[C@@H]1C(=O)Nc1ccc(-c2ccc(NC(=O)[C@H]3CCCN3C(=O)[C@H](NC(=O)OC)c3ccccc3)cc2)cc1)c1ccccc1,pEC50,Hepatitis C virus [1]; [11],5.75
same,CC50,[2],> 25000 nM
same,pEC50,Hepatitis C virus [3]; [12],7.08
COC(=O)N[C@@H](C(=O)N1CSC[C@H]1C(=O)Nc1ccc(-c2ccc(NC(=O)[C@@H]3CSCN3C(=O)[C@H](NC(=O)OC)c3ccccc3)cc2)cc1)c1ccccc1,pEC50,Hepatitis C virus [1]; [11],7.81
same,CC50,[2],> 25000 nM
same,pEC50,Hepatitis C virus [3]; [12],10.57
